Laboratory results as given in ChEMBL document CHEMBL1122233, “Antihypertensive 9-substituted 1-oxa-4,9-diazaspiro[5.5]undecan-3-ones” (J Med Chem, 1983).

Assays:
Rattus norvegicus [1] = test: Percentage fall in systolic blood pressure after 4 hr at 25 mg/kg given perorally; type: functional, organism-based; parameters: dose 25 mg/kg; settings: Artery
Summary of the method: (§1)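 Male Okamoto-Aoki spontaneously hypertensive rats, trained, in groups of four matched for mean systolic pressure; five treated groups and one vehicle control run concurrently. Oral dosing in water (solution or suspension, 0.1 mL/10 g) on two consecutive mornings. On day 2, rats were restrained at 30.0 ± 1.0 °C and tail-cuff systolic pressure recorded at 1–4 h; percent fall versus control, 1-tail t test, p ≤ 0.05.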

Rattus norvegicus [2] = test: Percentage fall in systolic blood pressure after 1 hr at 50 mg/kg given perorally; type: functional, organism-based; parameters: dose 50 mg/kg; settings: Artery; summary of the method: as §1
Rattus norvegicus [3] = test: Percentage fall in systolic blood pressure after 2 hours at 50 mg/kg given perorally; type: functional, organism-based; parameters: dose 50 mg/kg; settings: Artery; summary of the method: as §1
Rattus norvegicus [4] = test: (§2) Percentage fall in systolic blood pressure after 3 hours at 50 mg/kg given perorally; type: functional, organism-based; parameters: dose 50 mg/kg; settings: Artery; summary of the method: as §1
Rattus norvegicus [5] = test: (§3) Percentage fall in systolic blood pressure after 4 hours at 50 mg/kg given perorally; type: functional, organism-based; parameters: dose 50 mg/kg; settings: Artery; summary of the method: as §1
Rattus norvegicus [6] = test: as §2; type: functional, organism-based; parameters: dose 50 mg/kg; settings: Artery; remark: listed apart in the source
Summary of the method: (§4)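 Male Okamoto-Aoki SHR, four per group, with a concurrent vehicle control group. Oral dosing in water (0.1 mL/10 g) on two consecutive mornings. After the day-2 dose, rats were restrained in a 30 °C chamber. Tail-cuff systolic pressure was taken at 1-4 h from four traces per rat. Result is % decrease versus control mean, by 1-tailed t test, p ≤ 0.05.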

Rattus norvegicus [7] = test: as §3; type: functional, organism-based; parameters: dose 50 mg/kg; settings: Artery; summary of the method: as §4; remark: listed apart in the source
Rattus norvegicus [8] = test: Percentage fall in systolic blood pressure after 2 hours at 50 mg/kg given perorally.; type: functional, Artery; settings: route oral; summary of the method: as §1

Row | Structure (SMILES) | Decrease in SBP (Rattus norvegicus [1]) | Decrease in SBP (Rattus norvegicus [2]) | Decrease in SBP (Rattus norvegicus [3]) | Decrease in SBP (Rattus norvegicus [4]) | Decrease in SBP (Rattus norvegicus [5]) | Decrease in SBP (Rattus norvegicus [6]) | Decrease in SBP (Rattus norvegicus [7]) | Decrease in SBP (Rattus norvegicus [8])
1 | CN1CC2(CCN(CC(O)C3COc4ccccc4O3)CC2)OCC1=O (stereo in doubt; 60) | Not significant |  |  |  |  |  |  | 
2 | O=C1COC2(CCN(CC(O)C3COc4ccccc4O3)CC2)C(c2ccccc2)N1 (centres undefined) |  | Not significant | Not significant | Not significant | Not significant |  |  | 
3 | O=C1COC2(CCN(CC(O)COc3ccccc3)CC2)CN1 (centres undefined) |  | Not significant |  |  |  | Not significant | Not significant | 18%
